Experimental data reported in ChEMBL document CHEMBL4610124, “Novel Thienopyrimidine Inhibitors of Leishmania N-Myristoyltransferase with On-Target Activity in Intracellular Amastigotes” (J Med Chem, 2020).

test system: Leishmania donovani; assay: Antileishmanial activity against Leishmania donovani MHOM/ET/67/HU3 intracellular amastigotes measured after 72 hrs by alamar blue dye based fluorescence assay; type: functional, organism-based; settings: MHOM/ET/67/HU3, 72 h
In short: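 Ex vivo L. donovani LV9 amastigotes, kept by serial passage in Rag-2−/− mice, isolated from infected spleens by homogenization and saponin lysis. Plated at 4 × 10⁵ per well in RPMI with 20% heat-inactivated FCS, adenine, 20 mM MES (pH 5.5), hemin, biopterin and biotin.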

SMILES	EC50 [µM]
CN1CCC(N(C)c2nc(N3CCC[C@H]3CC#N)c3sccc3n2)CC1	19
CN(C)CCCN(C)c1nc(N(C)CCC#N)c2cc(Br)ccc2n1	17
CN(C)CCCN(C)c1nc(N(C)CCC#N)c2sc(C(C)(C)C)cc2n1	37
CN(CCC#N)c1nc(N(C)C2CCNCC2)nc2ccsc12	> 50
CN(C)CCCN(C)c1nc(N2CCC[C@H]2CO)c2sccc2n1	> 50
CCN1CCC(N(C)c2nc(N(C)CCC#N)c3ccccc3n2)CC1	> 50
COC[C@@H]1CCCN1c1nc(N(C)C2CCN(C)CC2)nc2ccsc12	26
CN(CCC#N)c1nc(N(C)C2CCNC2)nc2cc(C(C)(C)C)sc12 (centres undefined)	21
CN(C)CCCN(C)c1nc(N(C)CCC(N)=O)c2sccc2n1	> 50
CN(CCC#N)c1nc(N(C)C2CCNCC2)nc2ccccc12	> 50
CN(C)CCCN(C)c1nc(N(C)CCCO)c2sccc2n1	> 50
CN(C)CCCN(C)c1nc(N(C)CCC#N)c2ccccc2n1	> 50

target: T1, Glycylpeptide N-tetradecanoyltransferase 1 (Homo sapiens, UniProt P30419); type: ADME; settings: not given
T1 sequence (P30419 whole entry): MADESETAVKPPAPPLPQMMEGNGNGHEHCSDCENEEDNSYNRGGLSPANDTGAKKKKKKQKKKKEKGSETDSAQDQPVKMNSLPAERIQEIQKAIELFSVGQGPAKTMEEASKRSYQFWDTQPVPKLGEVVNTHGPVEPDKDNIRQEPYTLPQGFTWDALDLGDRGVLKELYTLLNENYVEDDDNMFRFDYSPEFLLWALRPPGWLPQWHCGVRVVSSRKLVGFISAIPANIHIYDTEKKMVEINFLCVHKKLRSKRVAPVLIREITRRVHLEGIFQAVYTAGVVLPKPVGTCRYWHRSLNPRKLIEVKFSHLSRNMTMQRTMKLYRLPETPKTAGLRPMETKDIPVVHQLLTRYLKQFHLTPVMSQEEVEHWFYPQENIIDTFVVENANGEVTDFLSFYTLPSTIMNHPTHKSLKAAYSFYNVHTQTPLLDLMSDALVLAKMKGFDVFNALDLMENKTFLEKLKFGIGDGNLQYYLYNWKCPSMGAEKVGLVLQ

SMILES	IC50 [µM]
CCN(C)c1nc(N(C)C2CCNCC2)nc2ccc(S(=O)(=O)Nc3c(C)nn(C)c3C)cc12	1.7
CCN(C)c1nc(N(C)CCCN(C)C)nc2ccc(S(=O)(=O)Nc3c(C)nn(C)c3C)cc12	1.1
CN(c1nc(N2CCC[C@H]2CC#N)c2sccc2n1)C1CCNCC1	1.6
CN1CCC(N(C)c2nc(N3CCC[C@H]3CC#N)c3sccc3n2)CC1	> 100
CC(C)CN1CCC(N(C)c2nc(N(C)CCC#N)c3sccc3n2)CC1	> 100
COC[C@@H]1CCCN1c1nc(N(C)C2CCNCC2)nc2ccsc12	5
CN(CCC#N)c1nc(N(C)C2CCNCC2)nc2ccsc12	11
COc1ccc2nc(N(C)CCCN(C)C)nc(N(C)CCC#N)c2c1	> 100
COC[C@@H]1CCCN1c1nc(N(C)C2CCN(C)CC2)nc2ccsc12	> 100
CN1CCC(N(C)c2nc(N(C)CCC#N)c3cc(Br)ccc3n2)C1 (centres undefined)	> 100
Cc1ccccc1-c1ccc2nc(N(C)CCCN(C)C)nc(N(C)CCC#N)c2c1	> 100
CN(CCC#N)c1nc(N(C)C2CCNC2)nc2cc(C(C)(C)C)sc12 (centres undefined)	> 100
CN(C)CCCN(C)c1nccc(N(C)CCC#N)n1	> 100
CN1CCC(N(C)c2nc(N(C)CCC#N)c3cc(Br)ccc3n2)CC1	> 100
CN(C)CCCN(C)c1nc(N(C)CCC#N)c2cccnc2n1	> 100
CN(C)CCCN(C)c1nc(N(C)CCC#N)c2cc(-c3ccccc3)ccc2n1	> 100
CN(C)CCCN(C)c1nc(N(C)CCC#N)c2c(ncn2C)n1	> 100
CN1CCC(N(C)c2nc(N(C)CCC#N)c3sc(C(C)(C)C)cc3n2)CC1	0.55
COc1ccc(-c2ccc3nc(N(C)CCCN(C)C)nc(N(C)CCC#N)c3c2)c(C)c1	> 100
CN(CCC#N)c1nc(N(C)C2CCNCC2)nc2ccccc12	> 100
COc1ccc2nc(N(C)C3CCN(C)CC3)nc(N(C)CCC#N)c2c1	> 100
CCN(C)c1nc(N(C)C2CCN(C)CC2)nc2ccc(S(=O)(=O)Nc3c(C)nn(C)c3C)cc12	2.3
CC(=O)N(C)CCN(C)c1nc(N(C)CCCN(C)C)nc2ccsc12	> 100
CCN(C)c1nc(N(C)CCCN(C)C)nc2ccsc12	> 100

test system: not listed separately; assay: Inhibition of Leishmania major NMT using p60 SRC(2 to […]) as substrate by CPM dye based fluorescence assay; settings: not given

SMILES	IC50 [µM]
CN(CCC#N)c1nc(N(CCO)C2CCNCC2)nc2ccccc12	8.2
CN(C)CCCN(C)c1nc(N(C)CCC#N)c2sc(C(C)(C)C)cc2n1	0.16
CN(CCC#N)c1nc(N(C)C2CCNC2)nc2ccccc12 (centres undefined)	4.9
CN(C)CCCN(C)c1nc(N(C)CCO)c2sccc2n1	36
CN(C)CCCN(C)c1nc(N2CCC[C@H]2CO)c2sccc2n1	19
CCN1CCC(N(C)c2nc(N(C)CCC#N)c3ccccc3n2)CC1	0.95
CN(C)CCCN(C)c1nc(N(C)CCC(N)=O)c2sccc2n1	13
CN1CCC(N(C)c2nc(N(C)CCC#N)c3sc(C(C)(C)C)cc3n2)CC1	0.042
CN(CCC#N)c1nc(N(C)C2CCNCC2)nc2ccccc12	1.1
CN(C)CCCN(C)c1nc(N(C)CCCO)c2sccc2n1	40
CN(C)CCCN(C)c1nc(N(C)CCC#N)c2ccccc2n1	2.1
CCN(C)c1nc(N(C)CCCN(C)C)nc2ccsc12	13

test system: not listed separately; assay: Inhibition of Leishmania donovani NMT using p60 SRC(2 to […]) as substrate by CPM dye based fluorescence assay; settings: not given

SMILES	IC50 [µM]
CN(C)CCCN(C)c1ncc2sccc2n1	> 100
CCN(C)c1nc(N(C)CCCN(C)C)nc2ccc(S(=O)(=O)Nc3c(C)nn(C)c3C)cc12	0.23
CN(c1nc(N2CCC[C@H]2CC#N)c2sccc2n1)C1CCNCC1	0.21
CN(CCCN(C)c1nc(N(C)CCC#N)c2sccc2n1)Cc1ccccc1	> 100
CN1CCC(N(C)c2nc(N3CCC[C@H]3CC#N)c3sccc3n2)CC1	0.15
CN(CCCO)c1nc(N(C)CCC#N)c2sccc2n1	> 100
CC(C)CN1CCC(N(C)c2nc(N(C)CCC#N)c3sccc3n2)CC1	4
CN(C)CCCN(C)c1nc(N(C)CCC#N)c2cc(Br)ccc2n1	0.35
CN(CCC#N)c1nc(N(C)C2CCOCC2)nc2ccsc12	> 100
CN(C)CCCN(C)c1nc(N(C)CCC#N)c2sc(C(C)(C)C)cc2n1	0.36
CN(CCC#N)c1nc(N(C)C2CCNC2)nc2ccccc12 (centres undefined)	5.8
COCCN(C)c1nc(N2CCN(C)CC2)nc2ccsc12	23
COC[C@@H]1CCCN1c1nc(N(C)C2CCNCC2)nc2ccsc12	4.3
CN(CCC#N)c1nc(N(C)C2CCNCC2)nc2ccsc12	0.5
CN(C)CCCN(C)c1nc(N(C)CCO)c2sccc2n1	22
COc1ccc2nc(N(C)CCCN(C)C)nc(N(C)CCC#N)c2c1	1.8
CCN1CCC(N(C)c2nc(N(C)CCC#N)c3ccccc3n2)CC1	0.97
COC[C@@H]1CCCN1c1nc(N(C)C2CCN(C)CC2)nc2ccsc12	0.87
CN(CCC#N)c1nc(N(C)C2CCN(Cc3ccccc3)CC2)nc2ccsc12	27
CC(C)CN(C)CCCN(C)c1nc(N(C)CCC#N)c2sccc2n1	> 100
CN(CCC#N)c1nc(N(C)C2CCN(Cc3ccccc3)C2)nc2cc(C(C)(C)C)sc12 (centres undefined)	7.8

SMILES	IC50 [µM]
CN1CCC(N(C)c2nc(N(C)CCC#N)c3cc(Br)ccc3n2)C1 (centres undefined)	5.5
Cc1ccccc1-c1ccc2nc(N(C)CCCN(C)C)nc(N(C)CCC#N)c2c1	0.67
CN(CCC#N)c1nc(N(C)C2CCNC2)nc2cc(C(C)(C)C)sc12 (centres undefined)	5.5
CN(C)CCCN(C)c1nccc(N(C)CCC#N)n1	> 100
COCCN(C)c1nc(N(C)CCCN(C)C)nc2ccsc12	44
CN(CCC#N)c1nc(N(C)C2CCN(Cc3ccccc3)C2)nc2ccsc12 (centres undefined)	> 100
CN1CCC(N(C)c2nc(N(C)CCC#N)c3cc(Br)ccc3n2)CC1	0.95
CN(C)CCCN(C)c1nc(N(C)CCC#N)c2cccnc2n1	2.4
CN(C)CCCN(C)c1nc(N(C)CCC#N)c2cc(-c3ccccc3)ccc2n1	0.39
CN(C)CCCN(C)c1nc(N(C)CCC#N)c2c(ncn2C)n1	> 100
CN1CCC(N(C)c2nc(N(C)CCC#N)c3sc(C(C)(C)C)cc3n2)CC1	0.046
COc1ccc(-c2ccc3nc(N(C)CCCN(C)C)nc(N(C)CCC#N)c3c2)c(C)c1	6.6
CN1CCN(c2nc(N(C)CCC#N)c3sccc3n2)CC1	30
CN(CCC#N)c1nc(N2CCNCC2)nc2ccsc12	28
COc1ccc2nc(N(C)C3CCN(C)CC3)nc(N(C)CCC#N)c2c1	0.5
CCN(C)c1nc(N(C)C2CCN(C)CC2)nc2ccc(S(=O)(=O)Nc3c(C)nn(C)c3C)cc12	0.2
CCN(C)c1nc(N(C)C2CCN(Cc3ccccc3)CC2)nc2ccsc12	> 100
CC(=O)N(C)CCN(C)c1nc(N(C)CCCN(C)C)nc2ccsc12	> 100
CNCCCN(C)c1nc(N(C)CCC#N)c2sccc2n1	5.2
CN(C)CCCN(C)c1nc(N(C)CCC(=O)N(C)C)c2sccc2n1	54
COc1ccc2c(N(C)CCC#N)nc(N(C)CCCN(C)C)nc2c1	9.5

test system: human NMT1 versus Leishmania donovani NMT; assay: Selectivity ratio of IC50 for human NMT1 to IC50 for Leishmania donovani NMT; type: toxicity; settings: read-out: Ratio IC50
In short: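 Ratio of IC₅₀ for HsNMT1 to IC₅₀ for LdNMT. Both were measured in a fluorogenic CPM assay, in which coenzyme A released by acyl transfer is detected with the thiol-reactive dye CPM.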

SMILES	selectivity ratio
CCN(C)c1nc(N(C)C2CCNCC2)nc2ccc(S(=O)(=O)Nc3c(C)nn(C)c3C)cc12	5.2
CCN(C)c1nc(N(C)CCCN(C)C)nc2ccc(S(=O)(=O)Nc3c(C)nn(C)c3C)cc12	4.6
CN(c1nc(N2CCC[C@H]2CC#N)c2sccc2n1)C1CCNCC1	7.8
CN1CCC(N(C)c2nc(N3CCC[C@H]3CC#N)c3sccc3n2)CC1	> 660
CC(C)CN1CCC(N(C)c2nc(N(C)CCC#N)c3sccc3n2)CC1	> 25
COC[C@@H]1CCCN1c1nc(N(C)C2CCNCC2)nc2ccsc12	1.2
CN(CCC#N)c1nc(N(C)C2CCNCC2)nc2ccsc12	22
COc1ccc2nc(N(C)CCCN(C)C)nc(N(C)CCC#N)c2c1	> 56
COC[C@@H]1CCCN1c1nc(N(C)C2CCN(C)CC2)nc2ccsc12	> 120
CN1CCC(N(C)c2nc(N(C)CCC#N)c3cc(Br)ccc3n2)C1 (centres undefined)	> 18
Cc1ccccc1-c1ccc2nc(N(C)CCCN(C)C)nc(N(C)CCC#N)c2c1	> 150
CN(CCC#N)c1nc(N(C)C2CCNC2)nc2cc(C(C)(C)C)sc12 (centres undefined)	> 18
CN1CCC(N(C)c2nc(N(C)CCC#N)c3cc(Br)ccc3n2)CC1	> 20
CN(C)CCCN(C)c1nc(N(C)CCC#N)c2cccnc2n1	> 42
CN(C)CCCN(C)c1nc(N(C)CCC#N)c2cc(-c3ccccc3)ccc2n1	> 260
COc1ccc(-c2ccc3nc(N(C)CCCN(C)C)nc(N(C)CCC#N)c3c2)c(C)c1	> 15
COc1ccc2nc(N(C)C3CCN(C)CC3)nc(N(C)CCC#N)c2c1	> 200
CCN(C)c1nc(N(C)C2CCN(C)CC2)nc2ccc(S(=O)(=O)Nc3c(C)nn(C)c3C)cc12	11
CCN(C)c1nc(N(C)CCCN(C)C)nc2ccsc12	> 8
